We go through 3 compounds from PMC12137828 (Nature Communications, 2025).

For one experiment, the target named is T1, AtDHAD (Arabidopsis thaliana, UniProt Q9LIR4).
T1 sequence (Q9LIR4 35-608): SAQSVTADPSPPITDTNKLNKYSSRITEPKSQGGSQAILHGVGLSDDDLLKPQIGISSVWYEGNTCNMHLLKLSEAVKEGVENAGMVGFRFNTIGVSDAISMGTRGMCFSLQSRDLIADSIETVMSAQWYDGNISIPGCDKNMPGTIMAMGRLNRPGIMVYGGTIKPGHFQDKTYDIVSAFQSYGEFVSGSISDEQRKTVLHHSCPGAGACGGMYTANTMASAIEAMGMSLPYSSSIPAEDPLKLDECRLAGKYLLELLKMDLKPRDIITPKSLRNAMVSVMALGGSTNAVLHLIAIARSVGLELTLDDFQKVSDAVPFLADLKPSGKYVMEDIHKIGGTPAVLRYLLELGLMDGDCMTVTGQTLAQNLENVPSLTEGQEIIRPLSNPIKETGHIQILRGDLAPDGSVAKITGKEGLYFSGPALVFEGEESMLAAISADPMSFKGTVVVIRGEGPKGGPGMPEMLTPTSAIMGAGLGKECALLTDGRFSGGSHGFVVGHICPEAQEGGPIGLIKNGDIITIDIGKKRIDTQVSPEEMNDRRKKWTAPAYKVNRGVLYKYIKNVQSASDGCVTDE
The experiment in a line: MST assay, binding affinity. A digest of the protocol: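 AtDHAD was expressed in E. coli BL21(DE3) under IPTG induction, with FeCl3 and L-Ara added to stabilise the [2Fe-2S] cluster. It was purified by Ni-NTA anaerobically and lysine-labelled with RED-NHS dye. Ligand from 10−10 to 10−1 M was incubated with 50 nM labelled protein for 30 min at 4 °C in phosphate buffer (0.05% Tween 20, pH 7.4). Excitation was 100% or 40%, with medium MST power. Kd is given as mean ± SD.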

The next experiment relates to cyanobacteria. The note with it: by targeting DHAD ref 3; cited from earlier work.
Experiment [1] relates to 2-week-old A. thaliana plants. The experiment in a line: Postemergence treatment of A. thaliana. The class given is in vivo, Arabidopsis thaliana. A digest of the protocol: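 Col-0 seeds were chilled at 4 °C for 3 days and grown in soil pots in a light incubator at 22 °C with an 8 h light/16 h dark cycle. Test compound was dissolved in DMSO and diluted with 0.5% aqueous Tween 80 to a final 200 μg/mL (DMSO below 5%), then applied by foliar spray. Fresh weight inhibition was read out.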

In experiment [2] the test system is glufosinate-resistant Arabidopsis thaliana. The note with it: 250 µM ref 2; cited from earlier work.

Read-outs that look alike come from different tables or passages of the source.

As a reminder, the Kd is the equilibrium constant for the complex coming apart. High values mean a looser complex, low ones a tighter complex. At AtDHAD (Kd), `CC(C)(O)C(O)C(=O)O` (stereo not shown) [Substrate (dihydroxyisovalerate), 2,3-dihydroxy-3-methylbutanoic acid] gave a Kd of 5.39 µM.
With `O=C(O)C(O)C(=O)O` [TA, tartronic acid], on AtDHAD (Kd), binding was characterised by a dissociation constant (Kd) of 507 µM. For the same compound, in the experiment with cyanobacteria, the growth of cyanobacteria result is “inhibited the growth of cyanobacteria”.
In the case of aspterric acid [AA], at AtDHAD, the dissociation constant Kd came out at 3.41 µM. Besides, in experiment [1] (200 μg/mL foliar spray, 20 days after treatment), the “Fresh weight inhibition rate (%)” value is recorded as 55.96%. In addition, the “symptoms after postemergence treatment of two-week-old plants” value in experiment [1] (foliar spray, 200 μg/mL) is “cessation of new leaf production and the onset of leaf wilting”. The “herbicidal activity against glufosinate-resistant Arabidopsis thaliana” value in experiment [2] is recorded as “exhibits herbicidal activity”.
